NSD2 HMT inh: NSD2 histone methyltransferase inhibitors, primary screen, biochemical, AlphaScreen, single concentration, set 2; 0.54% of 310,000 active; inhibition, % at 12.5 µM; Histone-lysine N-methyltransferase NSD2 (Homo sapiens), O96028; NSD2 peptide methylation, 120 min; in the data active = inhibition above about 50%
TDP2 absorb: human TDP2 enzyme inhibitors, primary screen, biochemical, epi absorbance, recombinant enzyme; Tyrosyl-DNA phosphodiesterase 2 (Homo sapiens), O95551; T5PNP hydrolysis, p-nitrophenol absorbance 415 nm; inhibition, % at 12.8 µM; 0.34% of 370,000 active; AID 720702, 2013;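 active = inhibition above the mean of all tested compounds plus 3 SD, set per campaign, cut at about 25% in these data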;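 note: 0% = DMSO with enzyme and 100% = buffer with substrate but no TDP2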
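Evaluation: % inhibition relative to enzyme-containing and enzyme-free wells. Material: recombinant human TDP2. Benchmarks: enzyme-free and DMSO wells. Timing: enzyme reaction with compound for 2 h at 37 °C. Compound dosing: 12.8 µM only. Measured by: p-Nitrophenol epi absorbance. Reagent: T5PNP substrate at 5 mM, a TopII-DNA adduct mimic. Replication: single well per compound.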
LEDGF integ inh: blockers of LEDGF/p75-dependent integrase strand transfer – biochemical, TR-FRET, high throughput, primary screen; 0.64% of 370,000 active; HIV-1 integrase (with human LEDGF/p75); TR-FRET IN-LEDGF/p75 DNA integration, Eu/Cy5; AID 743269, 2014; inhibition, % at 3.7 µM;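 active = inhibition above the screen-wide mean plus 3 SD, cut at about 13% in these data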;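 note: signal is the Cy5 over europium emission ratio at 671 and 618 nm; 0% = plate median of compound wells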
Casp6 inh: human caspase-6 inhibitors, primary screen, biochemical, VEID-R110 fluorescence, single point, set 2; 0.53% of 350,000 active; purified caspase-6, Z-VEID-R110 cleavage fluorescence; inhibition, % at 12.5 µM; P55212; AID 686996, 2013;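 active = mean inhibition across replicates at least about 35%, with every replicate also reaching that limit, limit read from the data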;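 note: 0% = median of neutral control wells and 100% = no fluorescence left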
Target sequence (P55212 24-179 limits assumed): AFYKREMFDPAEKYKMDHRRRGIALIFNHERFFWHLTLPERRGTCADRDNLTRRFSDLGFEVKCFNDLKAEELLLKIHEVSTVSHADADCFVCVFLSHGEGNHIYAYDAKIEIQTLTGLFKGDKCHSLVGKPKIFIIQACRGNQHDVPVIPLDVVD
Target sequence (P55212 194-293 limits assumed): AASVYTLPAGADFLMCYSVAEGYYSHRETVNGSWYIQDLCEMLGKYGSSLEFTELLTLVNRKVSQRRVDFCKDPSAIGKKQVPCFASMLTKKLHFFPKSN
MBD2 DNA inh: inhibitors of MBD2 binding to methylated DNA, primary screen, biochemical, TR-FRET, DNA-binding domain, human; 0.31% of 370,000 active; Methyl-CpG-binding domain protein 2 (Homo sapiens), Q9UBB5; inhibition, % at 4.4 µM; MBD2 binding to methylated oligonucleotide; AID 686964, 2013; in the data active = inhibition above about 13%
UHRF1 binding: UHRF1 methylated DNA binding inhibitors, primary screen, counter-screen for MBD2 inhibitor project, biochemical, TR-FRET, human UHRF1, single concentration; UHRF1 binding to methylated oligo; E3 ubiquitin-protein ligase UHRF1 (Homo sapiens), Q96T88; inhibition, % at 4.4 µM; AID 687016, 2013; 0.75% of 370,000 active; in the data active = inhibition above about 21%;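 note: UHRF1 SRA domain binding a hemimethylated CpG hairpin DNA probe; 0% = median of test compound wells and 100% = reference inhibitor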
CASP1 counter: human caspase-1 inhibitors, dose response, selectivity assay for caspase-6 inhibitor project, biochemical, Z-YVAD-R110 fluorescence, cherry-pick, set 2. purified caspase-1, Z-YVAD-R110 cleavage fluorescence. activity change, negative = inhibition, % at 35 µM. AID 743289, 2014. shares compounds with Casp6 inh. 100 tested, under 10 active;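 active = compounds lowering fluorescence whose fitted half-maximal concentration is no more than twice their top tested dose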
TDP2 confirm: human TDP2 enzyme inhibitors, retest, confirmation, biochemical, epi absorbance, recombinant enzyme; shares compounds with TDP2 absorb; absorbance read-out; inhibition, % at 12.8 µM; 22% of 1,100 active; AID 743263, 2014; in the data active = inhibition above about 25%;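 note: 0% = vehicle with enzyme and 100% = no enzyme buffer only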
An asterisk follows results filed as active; nt = not tested or not shown. The list is not random: actives were taken first. Their share in the collection is about 1.8%.

SMILES	NSD2 HMT inh	TDP2 absorb	LEDGF integ inh	Casp6 inh	MBD2 DNA inh	UHRF1 binding	CASP1 counter	others
CCOc1ccc2nc3cc(NCc4ccc(OC)cc4)ccc3c(N)c2c1	-6	nt	nt	73*	nt	nt	3
CN(CC(=O)Nc1c(Cl)cccc1Cl)C(=O)c1cccc(-n2cccc2)c1	8	15	3	42*	7	23*	3
O=C(O)C1Nc2c(Cl)cc(Cl)c(Cl)c2C2C=CCC12 (stereo not drawn)	13	-17	4	40*	1	5	21
CN(C)CC#Cc1ccc([C@@H]2[C@@H](CO)N3CCCCN(C(=O)Nc4ccc(F)cc4)C[C@H]23)cc1	nt	nt	nt	-2	nt	nt	nt
O=C1Cc2ccccc2C(=O)N1	nt	73*	25*	99*	5	-2	-7
CCOC(=O)C1CCN(S(=O)(=O)c2ccc3c(c2)CCCN3C(C)=O)CC1	-4	5	0	nt	-1	0	nt
Cc1noc(C)c1S(=O)(=O)Nc1ccc2c(c1)C(=O)N([C@@H](C)CO)C[C@@H](C)[C@H](CN(C)Cc1ccncc1)OCCCC[C@H](C)O2	nt	nt	nt	3	nt	nt	nt
Cc1ccccc1C(=O)NC(=S)NC1CCSC1=O (stereo not drawn)	-2	8	-4	nt	-2	-2	nt
COc1ccc([N+](=O)[O-])cc1NC(=O)CCS(=O)(=O)c1ccc(Br)cc1	0	-4	-1	31	1	10	-2
CCOC(=O)[C@H](Cc1c[nH]c2ccccc12)NC(=O)CN=[N+]=[N-]	nt	nt	nt	38*	nt	nt	-1
COc1ccccc1CNC(=O)C[C@H]1CC[C@H]2[C@@H](COC[C@@H](O)CN2C(=O)Nc2ccc(Cl)cc2)O1	nt	nt	nt	0	nt	nt	nt
COc1ccc(S(=O)(=O)N(C)C[C@@H]2OCCCC[C@@H](C)Oc3ccc(NS(C)(=O)=O)cc3C(=O)N([C@@H](C)CO)C[C@@H]2C)cc1	nt	nt	nt	-1	nt	nt	nt
Cc1ccccc1-c1ccccc1[C@H]1[C@@H](CO)N(C(=O)c2cccc(F)c2)[C@H]1C#N	nt	nt	nt	2	nt	nt	nt
COc1ccc(S(=O)(=O)Nc2cc(Sc3ncn[nH]3)c(O)c3ccccc23)cc1	165*	65*	45*	nt	-6	1	3
O=C(c1cccc(-n2cccc2)c1)N1CCN(S(=O)(=O)c2ccccc2)CC1	nt	10	7	51*	28*	56*	3
Cc1[nH]nc(S(=O)CC(=O)O)c1[N+](=O)[O-] (stereo not drawn)	-5	-3	1	41*	1	0	9
Cc1cc(C)c(S(=O)(=O)/N=C2\C=C(NS(=O)(=O)c3ccccc3)C(=O)c3ccccc32)c(C)c1	44	-8	-1	19	1	2	nt
O=C(C1CC1)N1CC(=O)N2[C@H](C1)[C@H](c1ccc(C#CC3CCCC3)cc1)[C@@H]2CO	nt	nt	nt	0	nt	nt	nt
O=C(NCCCN1CCOCC1)[C@H]1[C@H](CO)[C@H]2Cn3c(cccc3=O)[C@@H]1N2C(=O)C1CCCCC1	nt	nt	nt	-2	nt	nt	nt
COc1cc(-c2ccc(Nc3ccccc3C(=O)O)c(OC)c2)ccc1Nc1ccccc1C(=O)O	80*	3	9	40*	8	22*	-3
CCCCNC(=O)c1nc(C2CCNCC2)oc1-c1cccc(C(F)(F)F)c1	nt	-12	6	92*	1	19	-2
COc1cc(C(=O)N/N=C/c2ccc(OC(=O)c3ccccc3)c(OC)c2)ccc1O	1	-8	2	0	-4	0	nt

Screening results: PubChem BioAssay, several laboratories
